Bioassay records deposited in PubChem BioAssay by several laboratories.
CXCR6 inh: inhibitors of human CXCR6 receptor | CHO-K1 PathHunter CXCR6 beta-arrestin, luminescence | inhibition, % at 20 µM | 360,000 tested, 0.36% active; in the data active = inhibition above about 34%, passing the limit was not always enough;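 also: antagonist mode with CXCL16 agonist at 10 nM final; 0% = 10 nM CXCL16 with DMSO and 100% = unstimulated wells without agonist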
CCR6 antag: CCR6 (human) receptor antagonism | P51684 | CHO-K1 CCR6 PathHunter beta-arrestin, luminescence, CCL20-stimulated | inhibition, % at 20 µM | 340,000 tested, 0.49% active;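 active = compounds whose inhibition of the agonist-driven luminescence signal at 20 µM reaches about 50%, limit read from the data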;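 also: cells stimulated with CCL20 at 14 nM final; plate controls were DMSO with CCL20 for no effect and DMSO without agonist for full effect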
Target sequence (P51684 whole entry, looked up): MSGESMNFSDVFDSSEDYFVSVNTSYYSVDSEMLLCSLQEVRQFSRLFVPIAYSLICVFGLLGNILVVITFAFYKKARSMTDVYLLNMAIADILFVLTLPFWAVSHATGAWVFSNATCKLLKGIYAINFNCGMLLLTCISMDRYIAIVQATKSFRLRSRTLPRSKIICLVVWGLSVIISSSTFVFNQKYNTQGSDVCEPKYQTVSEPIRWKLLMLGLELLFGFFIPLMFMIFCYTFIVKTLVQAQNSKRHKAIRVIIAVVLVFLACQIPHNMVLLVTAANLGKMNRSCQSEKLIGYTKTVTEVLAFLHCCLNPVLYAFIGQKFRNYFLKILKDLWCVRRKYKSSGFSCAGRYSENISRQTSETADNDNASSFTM
PfGluPho inh: PfG6PD (Plasmodium falciparum) enzyme inhibition. 350,000 tested, 0.78% active. PfGluPho enzyme, NADPH resazurin-diaphorase fluorescence. inhibition, % at 20 µM;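 active = inhibition reaching at least a set limit at 20 µM in the primary screen, cut at about 59% in these data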;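 also: 0% = DMSO wells with substrate and 100% = DMSO wells lacking glucose-6-phosphate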
APJ agonist: agonists of human APJ apelin receptor; 330,000 tested, 0.11% active; CHO-K1 APJ PathHunter beta-arrestin, luminescence; 0% DMSO wells, 100% apelin; activation, % at 20 µM; P35414;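 active = activation more than six SD over the plate average, tested at 20 µM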;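 also: 0% = DMSO alone and 100% = apelin-13 at 10 nM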
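Material: CHO-K1 APJ beta-arrestin complementation cell line; Input: cell density 1000 per well; Incubation: compound stimulation 90 min at 25 °C, detection 60 min; Signal: luminescence from split beta-galactosidase complementation, Galacton Star/Emerald II substrate; Controls: DMSO-only wells as negative, 10 nM Apelin-13 as positive control.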
B2AR ag: activates human beta-2 adrenergic receptor causing internalization; P07550; Am2.2-beta2AR cells, FAP receptor internalization, flow cytometry; response, % (concentration not given with the values); 340,000 tested, 0.43% active;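 active = response above a set limit, near 3 SD of response in nonfluorescent compounds, cut at about 42% in these data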
APJ antag: antagonists of human APJ apelin receptor; P35414; CHO-K1 APJ beta-arrestin complementation, luminescence; inhibition, % at 20 µM; 330,000 tested, 0.32% active;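 active = inhibition above about 40% at 20 µM, limit read from the data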;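 also: cells challenged with 10 nM apelin-13 agonist together with compound; plate controls were apelin-13 plus DMSO wells for no effect and DMSO wells lacking apelin-13 for full effect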
APJ ag conf: confirmation of human APJ apelin receptor agonists. shares compounds with APJ agonist. CHO-K1 APJ PathHunter beta-arrestin, luminescence. activation, % at 20 µM. 310 tested, 10% active. AID 2764;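 active = activation above 40%, taking the highest of four retests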;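 also: plate controls were DMSO wells for no effect and apelin-13 at 10 nM for full effect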
Numbers without * were called inactive; . = no result shown. Most compounds without a hit are left out; they make up all but 1.7% or so of the library.

SMILES | CXCR6 inh | CCR6 antag | PfGluPho inh | APJ agonist | B2AR ag | APJ antag | APJ ag conf
CC(=O)c1c(C)[nH]c(C(=O)OCc2cc(-c3ccco3)on2)c1C | 2 | 8 | 1 | 13* | -2 | 8 | 4
COc1ccccc1C/C(N)=N/OC(=O)c1cccc([N+](=O)[O-])c1 | -11 | -17 | -21 | 11* | -3 | -95 | 37
COCCCNC(=O)c1ccc2c3c(onc13)-c1ccccc1C2=O | 17 | 49 | 16 | 4 | 23 | -26 | .
C#CCOCCOCCOCCNc1nc(N2CCN(C(=O)CCCCCCCCCCNC(=O)[C@H]([C@@H](C)CC)n3cc(CCCCCN)nn3)CC2)nc(N2CCN(C(=O)CCCCCCCCCCNC(=O)[C@H]([C@@H](C)CC)n3cc(CCCCN=C(N)N)nn3)CC2)n1 | 10 | . | . | 51* | -507 | 14 | 31
CC(C)CS(=O)(=O)C1=NSC2=NC(=O)/C(=C\c3ccc(OC(=O)c4ccco4)cc3)C(=N)N21 | 4 | 7 | -30 | -3 | 1 | 13 | .
O=C(O)CCN1C(=O)/C(=C\c2ccc(-c3nc4ccccc4s3)o2)SC1=S | 38 | 53* | 14 | -2 | 55* | 3 | .
O=C(CSc1n[nH]c(=O)n1C1CC1)Nc1cc(Cl)ccc1Oc1ccccc1 | -11 | -5 | 31 | 12* | 11 | -16 | 20
COC(=O)c1cnc(Oc2ccc(NC(=O)NC(=O)c3ccccc3Cl)cc2)cc1C(F)(F)F | -7 | 7 | 12 | 20* | 2 | -15 | 17
O=C(Nc1ccccc1)C1Cc2ccccc2CN1C(=O)c1ccco1 (stereo unspecified) | 5 | 4 | 11 | -6 | 1 | 10 | .
N#Cc1cc2cc3ccccc3nc2n2c(=O)c3ccccc3nc12 | -18 | 7 | 18 | 15* | -9 | -31 | 3
O=C(COc1cccc(C(F)(F)F)c1)NCC(c1cccs1)N1CCOCC1 (stereo unspecified) | -2 | 21 | -6 | -2 | 3 | 15 | .
CN(C)C(=O)C#Cc1ccccc1 | -2 | 8 | -11 | -2 | -4 | 12 | .
Cc1ccc(Nc2c([N+](=O)[O-])ccc3nonc23)c(C)c1 | -13 | 4 | 7 | 1 | -1 | 1 | .
O=[N+]([O-])c1cccnc1-n1cnc2ccccc21 | -8 | -5 | 5 | 0 | -2 | -9 | .
O=C(N/N=C\c1ccccc1)c1sccc1-n1cccc1 | 0 | -5 | 45 | 2 | -1 | 12 | .
Cc1cccc(NC(=O)COC(=O)c2nn(-c3ccccc3C(F)(F)F)cc2O)c1C | -3 | . | 12 | . | . | . | .
COc1cc(C(=O)c2nccc3cc(OC)c(OC)cc23)c([N+](=O)[O-])cc1OC | -2 | -4 | 21 | 14* | 6 | -11 | 4
Cc1cc(C)n2nc3nc(N4CCCCC4)nc(-c4ccco4)c3c2n1 | 3 | 17 | 18 | 73* | -4 | 26 | 41*
COc1cc(CN2C[C@@H](CO)O[C@@H](n3cnc4c(NC5CC5)ncnc43)C2)cc(OC)c1OC | -1 | . | . | . | . | . | .
C#CCOCCOCCOCCNc1nc(N2CCN(C(=O)Cn3cc(CCO)nn3)CC2)nc(N2CCN(C(=O)[C@H](C)n3cc(CCCN=C(N)N)nn3)CC2)n1 | -1 | 3 | 9 | . | -14 | . | .
CCC(C)C(CO)NCCCn1cnc2c(OCc3ccccc3)ncnc21 (stereo unspecified) | 3 | . | 0 | . | . | . | .
CCc1nnc(NC(=O)CC23CC4CC(CC(Br)(C4)C2)C3)s1 | -4 | 9 | 4 | -5 | -8 | -47 | .
O=[N+]([O-])c1ccc2nonc2c1Nc1ccccc1 | -2 | -5 | 7 | 9 | -2 | -33 | .
C=C1C(C(=O)Nc2cccc(OC)c2)C1C(=O)Nc1cccc(OC)c1 (stereo unspecified) | -12 | 4 | 2 | -2 | -1 | -13 | .
CCN1C[C@@H]2[C@@H]3C(=O)N(C)C(=O)[C@@H]3[C@](CC)(C1=O)N2C(=O)c1ccc(F)cc1 | -9 | 2 | 3 | . | 1 | . | .
SMILES | CXCR6 inh | CCR6 antag | PfGluPho inh | APJ agonist | B2AR ag | APJ antag | APJ ag conf
COc1ccc(-c2nc(-c3ccc(NC(=O)c4ccc(Br)o4)cc3)no2)cc1OC | -4 | 3 | 7 | 47* | -6 | -13 | 11
Cc1ccc(NC(=O)C/C(N)=N/OC(=O)c2ccccc2)cc1 | -13 | -30 | -15 | 11* | 3 | -22 | 16
COc1ccc(C(=O)O/N=C(\N)Cc2ccc([N+](=O)[O-])cc2)c(OC)c1 | -10 | -12 | 34 | 21* | -5 | -24 | 32
COc1ccc(C(=O)O/N=C(\N)Cc2ccc(Cl)cc2)cc1OC | -2 | -7 | -18 | 12* | 6 | -57 | 24
N#Cc1ccccc1OCC(=O)Nc1c(C(=O)C2CC2)oc2ccccc12 | -1 | 0 | -7 | 40* | 0 | -7 | 7
O=C(COc1ccccc1[N+](=O)[O-])Nc1ccc(N2CCN(C(=O)c3cccs3)CC2)cc1 | 3 | -17 | 7 | 16* | 26 | -19 | 24
CCN1CCN(c2cc(N3CCN(C(=O)c4ccco4)CC3)c3c4c(onc24)-c2ccccc2C3=O)CC1 | 7 | 31 | 68* | 0 | 13 | -32 | .
COc1ccccc1C=NNC(=O)NN=Cc1ccccc1OC | -8 | 2 | -8 | . | -1 | . | .
CCCCCCc1cc2cc(-c3nnc(-c4ccccc4O)o3)c(=O)oc2cc1O | -41 | -59 | -15 | 25* | . | -75 | 52*
CN1CCN(c2ccc(NC(=S)NC(=O)c3cccc4ccccc34)cc2)CC1 | -1 | 0 | 31 | 28* | 7 | -9 | -1
COC(=O)c1cc2c(C)nn(-c3ccccc3)c2s1 | -6 | -7 | -3 | -1 | 1 | -2 | .
COc1cccc(NCc2cc3c(C(C)(C)C)nn(-c4ccccc4)c3[nH]c2=O)c1 | -5 | 1 | -8 | -1 | -23 | 14 | .
C=CCN1C(=O)/C(=C/c2ccsc2)SC1=S | 6 | 9 | -18 | -2 | 44* | -16 | .
COc1ccc(-c2nn3c(COc4ccccc4)nnc3s2)cc1OC | 1 | -6 | -5 | -4 | -4 | 5 | .
COc1ccc(CCN2CCC(Nc3nc4ccccc4n3Cc3ccc(F)cc3)CC2)cc1 | 1 | 4 | 15 | 32* | 6 | 18 | 17
Cc1[nH]c2ccccc2c1C(=O)COC(=O)C1CC(O)CN1S(=O)(=O)c1ccc(Cl)cc1 (stereo unspecified) | -6 | -14 | 13 | 28* | -15 | -16 | 4
CCN(CC)c1ccc(NC(=O)COc2ccccc2C#N)cc1S(=O)(=O)Nc1ccc(OC)cc1 | -2 | 24 | 3 | -3 | -1 | 9 | .
CS(=O)(=O)N1CCN(c2ccccc2NC(=O)CSc2ccc(Cl)cc2)CC1 | 2 | 1 | 12 | 3 | 0 | 29 | .
